Compound activity (PubChem BioAssay)
A selection: hits, their analogues and other compounds. The true share with any hit is near 2.6%.
CFTR F508del cor = F508del CFTR correction, initial screen, CFBE line, single point | CFBE cells, YFP halide quenching; stimulated with forskolin plus potentiator P3; % fluorescence drop versus neutral controls | activity (quench increase), % at 7.58 µM | 0.36% of 350,000 active | AID 720511, 2013;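 active means mean added fluorescence quench of at least 8% versus neutral control, with both replicates also reaching 8%; inconclusive means only one of the mean or replicate conditions met; inactive means mean below 8% and not both replicates reaching 8%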;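 further: cells transiently co-express mutant CFTR-F508del with the halide-sensitive YFP; corrector assay measuring rescue of mutant channel to the surface after 24 h compound exposure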
INS-1E GSIS act = GLuc luminescence reporter in INS-1E cells, primary screen for activators of glucose-dependent secretion of insulin. 0.61% of 370,000 active. INS-1E GLuc reporter insulin secretion, 2-3 h. activation, % at 16.6 µM;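 active means lowest replicate activation of at least 40%, so every replicate reaches that level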;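 further: 0% = median of neutral control wells and 100% = median of IBMX positive control wells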
ERAP1 HTS inh = human ERAP1 aminopeptidase inhibitors, primary screen, biochemical, single point, plate reader | Endoplasmic reticulum aminopeptidase 1 (Homo sapiens), Q9NZ08 | recombinant ERAP1, Leu-AMC fluorescence, 60 min | inhibition, % at 10.7 µM | 0.15% of 340,000 active | AID 652197, 2013;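 active means mean replicate inhibition of at least 30%, or all replicates individually reaching that 30% level; inactive means mean below 30% and not every replicate reaching it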;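 further: 0% = neutral control wells and 100% = L-leucinethiol positive control wells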
DENV2 CPE rescue = inhibitors of DENV2 cytopathic effect, primary screen, cell-based, plate reader, single concentration. DENV2-infected cells, cytopathic effect rescue. CPE inhibition, % at 9.99 µM. 1.7% of 350,000 active. AID 651640, 2012; in the data active means CPE inhibition above about 20%, passing the limit was not always enough; inconclusive means no clear call, values can overlap the other calls; tested in BHK-21 cells;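 further: 0% = median of neutral control wells and 100% = median of positive control wells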
miR122 inh = miR-122 Renilla sensor signal increase in Huh7, primary screen, miR-122 inhibitor project, cell-based, single point, plate reader. Huh7 miR-122 Renilla luciferase sensor, 48 h; neutral wells = 0, positive control = 100. activation (reporter increase), % at 12.5 µM. 0.3% of 340,000 active;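 active means mean replicate activation score at least 90 and every replicate individually at or above 90; inconclusive means only one of the two criteria met; inactive means neither criterion met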;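 further: higher luciferase means less miR-122 activity so hits act as miR-122 inhibitors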
E-sel inducer = E-selectin induction in HUVECs, primary screen, imaging, HUVEC, immunofluorescence imaging, single point. activation, % at 7.58 µM. normalized: neutral wells 0, TNF-alpha wells 100. P16581. 0.37% of 260,000 active. AID 686992, 2013;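 active means mean E-selectin-positive cell signal at least 10% of the positive control, reached in at least 60% of replicates, without over 20% cell loss; inconclusive means no rule given, readout overlaps actives, possibly toxicity-flagged; inactive means the rest, including those meeting only one limit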
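Assay system: HUVEC, human umbilical vein endothelial cells / Amount: 3,000 HUVEC/well / Controls: TNF-alpha positive control, DMSO neutral control / Compound dosing: single concentration / Medium: EGM-2 over gelatin coat / Evaluation: percent E-selectin-positive cells / Signal: immunofluorescence imaging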
* hit, by the source's call; ? = inconclusive; . = not tested or not shown; [ ] = remark or other dose.

SMILES	CFTR F508del cor	INS-1E GSIS act	ERAP1 HTS inh	DENV2 CPE rescue	miR122 inh	E-sel inducer
O=C(Nc1ccc2oc(-c3ccccc3)nc2c1)c1ccc2c(c1)OCCO2	.	.	.	.	-4.9	1.3
CC(C)NC(=O)N(C)C[C@H]1Oc2c(N)cccc2C(=O)N(C)C[C@H]1C	.	6.0	.	.	.	.
COc1ccccc1CNC(=O)C[C@@H]1CC[C@@H]2[C@H](COC[C@@H](O)CN2Cc2ccccc2)O1	-1.6	-4.2	-0.7	3.0	3.4[16.7 µM]	0.1
Cc1ccc(S(=O)(=O)NCC[C@@H]2CC[C@@H](NC(=O)CCN3CCCCC3)[C@H](CO)O2)cc1	0.7	-5.0	-1.8	-10.3	.	-0.4
C[C@@H]1CN([C@H](C)CO)C(=O)c2cc(NS(=O)(=O)c3cn(C)cn3)ccc2O[C@H]1CN(C)C(=O)Nc1ccc2c(c1)OCO2	-3.8	27.2	-0.8	2.5	-0.1[16.7 µM]	255.3*
C[C@@H]1CN(C)C(=O)c2cccc(NS(C)(=O)=O)c2O[C@H]1CN(C)S(C)(=O)=O	.	0.1	.	.	.	.
COc1ccc(NC(=O)N(C)C[C@@H]2Oc3ccc(NC(=O)Cc4cn(C)c5ccccc45)cc3C(=O)N([C@@H](C)CO)C[C@H]2C)cc1	0.5	2.2	3.0	?	-0.2[16.7 µM]	-7.3
CCN=C1NC(c2ccccc2C(F)(F)F)C(C(=O)OC)=C(C)N1C (stereo not drawn)	-0.5	16.1	4.0	20.9*	.	-0.1
COc1ccc(C2=Nn3c(nnc3-c3ccccc3F)SC2)cc1OC1CCCC1	13.1*	55.3	-1.1	2.8	-1.1	-0.2
CN(C)S(=O)(=O)c1cccc(C(=O)Nc2ccccc2C(=O)NC2CC2)c1	-3.1	20.2	-0.5	54.1*	.	-0.2
C[C@@H]1CN([C@H](C)CO)C(=O)c2cccc(NC(=O)Nc3ccc(F)cc3)c2O[C@H]1CN(C)C(=O)NC1CCCCC1	-2.8	-2.4	0.1	3.5	-2.9[16.7 µM]	65.8*
CC(C)NC(=O)N1[C@H](CO)[C@@H](c2ccccc2)[C@@H]1CNC(=O)CN(C)C	0.7	-2.7	.	?	0.0[16.7 µM]	0.3
Cc1noc(C)c1NC(=O)Nc1ccc2c(c1)C(=O)N([C@H](C)CO)C[C@@H](C)[C@H](CN(C)Cc1ccccc1)O2	-0.5	9.1	4.9	-6.9	-0.9[16.7 µM]	-0.2
CC1(C(=O)NCc2cccs2)Cc2c(-c3ccc4c(c3)OCO4)ccnc2O1 (stereo not drawn)	9.5*	-9.7	0.8	11.0	17.4	0.4
CC(=O)N1c2ccc(S(=O)(=O)NCCC(=O)N3CCCC(C)C3)cc2CC1C (stereo not drawn)	-3.0	-4.5	1.5	35.2*	.	.
Cc1nc2ccccc2c(=O)n1/N=C/c1ccc(O)cc1	-0.2	12.0	-2.5	-3.5	-4.2	.
COCC(=O)N1[C@H](CO)[C@H](c2ccccc2)C12CN(C(=O)Cc1ccccn1)C2	0.8	8.1	1.1	-0.7	.	0.0
